Results reported in ChEMBL document CHEMBL3612027, “Substrate-guided optimization of the syringolins yields potent proteasome inhibitors with activity against leukemia cell lines” (Bioorg Med Chem, 2015).

How the values were obtained:
A498 = test: Cytotoxicity against human A498 cells assessed as cell growth at 10 uM after 48 hrs relative to control; type: functional; details: A498, 48 h, read-out: Activity
Summary of the method: (§1)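 Run at the National Cancer Institute as a single-dose screen across its 60-cell-line cancer panel. Compound was tested at 10 micromolar, and growth was expressed as a percentage of negative-control cultures.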

UO-31 = test: Cytotoxicity against human UO31 cells assessed as cell growth at 10 uM after 48 hrs relative to control; type: functional; details: UO-31, 48 h, read-out: Activity
Summary of the method: (§2)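 Submitted to the National Cancer Institute for a single-dose screen at 10 micromolar against 60 cancer cell lines. Growth is expressed relative to negative-control cultures.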

DU-145 = test: Cytotoxicity against human DU145 cells assessed as cell growth at 10 uM after 48 hrs relative to control; type: functional; details: DU-145, 48 h, read-out: Activity; summary of the method: as §1
SK-OV-3 = test: Cytotoxicity against human SKOV3 cells assessed as cell growth at 10 uM after 48 hrs relative to control; type: functional; details: SK-OV-3, 48 h, read-out: Activity; summary of the method: as §1
SK-MEL-2 = test: Cytotoxicity against human SK-MEL-2 cells assessed as cell growth at 10 uM after 48 hrs relative to control; type: functional; details: SK-MEL-2, 48 h, read-out: Activity; summary of the method: as §1
NCI-H460 = test: Cytotoxicity against human NCI-H460 cells assessed as cell growth at 10 uM after 48 hrs relative to control; type: functional; details: NCI-H460, 48 h, read-out: Activity; summary of the method: as §1
HT-29 = test: Cytotoxicity against human HT-29 cells assessed as cell growth at 10 uM after 48 hrs relative to control; type: functional; details: HT-29, 48 h, read-out: Activity; summary of the method: as §1
K562 = test: Cytotoxicity against human K562 cells assessed as cell growth at 10 uM after 48 hrs relative to control; type: functional; details: K562, 48 h, read-out: Activity; summary of the method: as §1
NCI-H23 = test: Cytotoxicity against human NCI-H23 cells assessed as cell growth at 10 uM after 48 hrs relative to control; type: functional; details: NCI-H23, 48 h, read-out: Activity; summary of the method: as §1
T47D = test: Cytotoxicity against human T47D cells assessed as cell growth at 10 uM after 48 hrs relative to control; type: functional; details: read-out: Activity; summary of the method: as §2
SK-MEL-28 = test: Cytotoxicity against human SK-MEL-28 cells assessed as cell growth at 10 uM after 48 hrs relative to control; type: functional; details: SK-MEL-28, 48 h, read-out: Activity; summary of the method: as §1
MDA-MB-231 = test: Cytotoxicity against human MDA-MB-231 cells assessed as cell growth at 10 uM after 48 hrs relative to control; type: functional; details: MDA-MB-231, 48 h, read-out: Activity; summary of the method: as §1
[1] = Cytotoxicity against human Hs578T cells assessed as cell growth at 10 uM after 48 hrs relative to control; type: functional; details: Hs-578T, read-out: Activity; summary of the method: as §1
OVCAR-5 = test: Cytotoxicity against human OVCAR5 cells assessed as cell growth at 10 uM after 48 hrs relative to control; type: functional; details: OVCAR-5, 48 h, read-out: Activity; summary of the method: as §1
HOP-92 = test: Cytotoxicity against human HOP92 cells assessed as cell growth at 10 uM after 48 hrs relative to control; type: functional; details: HOP-92, 48 h, read-out: Activity; summary of the method: as §1
IGROV-1 = test: Cytotoxicity against human IGROV1 cells assessed as cell growth at 10 uM after 48 hrs relative to control; type: functional; details: IGROV-1, 48 h, read-out: Activity; summary of the method: as §1
OVCAR-3 = test: Cytotoxicity against human OVCAR3 cells assessed as cell growth at 10 uM after 48 hrs relative to control; type: functional; details: OVCAR-3, 48 h, read-out: Activity; summary of the method: as §1
LOX IMVI = test: Cytotoxicity against human LOXIMVI cells assessed as cell growth at 10 uM after 48 hrs relative to control; type: functional; details: read-out: Activity; summary of the method: as §1
SN12C = test: Cytotoxicity against human SN12C cells assessed as cell growth at 10 uM after 48 hrs relative to control; type: functional; details: read-out: Activity; summary of the method: as §2
SK-MEL-5 = test: Cytotoxicity against human SK-MEL-5 cells assessed as cell growth at 10 uM after 48 hrs relative to control; type: functional; details: SK-MEL-5, 48 h, read-out: Activity; summary of the method: as §1
HCT-116 = test: Cytotoxicity against human HCT116 cells assessed as cell growth at 10 uM after 48 hrs relative to control; type: functional; details: HCT-116, 48 h, read-out: Activity; summary of the method: as §1
SNB-19 = test: Cytotoxicity against human SNB19 cells assessed as cell growth at 10 uM after 48 hrs relative to control; type: functional; details: SNB-19, 48 h, read-out: Activity; summary of the method: as §2
UACC-62 = test: Cytotoxicity against human UACC62 cells assessed as cell growth at 10 uM after 48 hrs relative to control; type: functional; details: UACC-62, 48 h, read-out: Activity; summary of the method: as §2
OVCAR-4 = test: Cytotoxicity against human OVCAR4 cells assessed as cell growth at 10 uM after 48 hrs relative to control; type: functional; details: OVCAR-4, 48 h, read-out: Activity; summary of the method: as §1
SR [2] = test: Cytotoxicity against human SR cells after 48 hrs; type: functional
Summary of the method: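 Dose-dependent growth inhibition was assessed at the National Cancer Institute against its cancer cell line panel as a follow-up to the 10 micromolar single-dose screen.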

SR [3] = test: Cytotoxicity against human SR cells assessed as cell growth at 10 uM after 48 hrs relative to control; type: functional; details: read-out: Activity; summary of the method: as §2
SF-268 = test: Cytotoxicity against human SF268 cells assessed as cell growth at 10 uM after 48 hrs relative to control; type: functional; details: SF-268, 48 h, read-out: Activity; summary of the method: as §1
HL-60(TB) = test: Cytotoxicity against human HL-60(TB) cells assessed as cell growth at 10 uM after 48 hrs relative to control; type: functional; details: HL-60, 48 h, read-out: Activity
Summary of the method: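 Run at the NCI as a single-dose screen: each compound at 10 micromolar across the 60-cancer-cell-line panel. Growth of each cell line in compound-containing media was expressed relative to negative-control cultures.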

786-0 = test: Cytotoxicity against human 786-0 cells assessed as cell growth at 10 uM after 48 hrs relative to control; type: functional; details: 786-0, 48 h, read-out: Activity; summary of the method: as §1
[4] = biological target: T1, Proteasome Macropain subunit MB1 (Homo sapiens) (UniProt P28074)
T1 sequence (whole entry): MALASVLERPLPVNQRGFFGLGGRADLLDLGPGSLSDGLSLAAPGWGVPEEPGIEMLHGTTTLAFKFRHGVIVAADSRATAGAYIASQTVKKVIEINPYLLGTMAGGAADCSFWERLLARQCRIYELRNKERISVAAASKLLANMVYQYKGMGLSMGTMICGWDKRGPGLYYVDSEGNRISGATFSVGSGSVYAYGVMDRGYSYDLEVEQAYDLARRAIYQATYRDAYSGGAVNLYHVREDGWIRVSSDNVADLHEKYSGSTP

| Compound | growth at 10 µM (A498) [%] | growth at 10 µM (UO-31) [%] | growth at 10 µM (DU-145) [%] | growth at 10 µM (SK-OV-3) [%] | growth at 10 µM (SK-MEL-2) [%] | growth at 10 µM (NCI-H460) [%] | growth at 10 µM (HT-29) [%] | growth at 10 µM (K562) [%] | growth at 10 µM (NCI-H23) [%] | growth at 10 µM (T47D) [%] | growth at 10 µM (SK-MEL-28) [%] | growth at 10 µM (MDA-MB-231) [%] | growth at 10 µM [1] [%] | growth at 10 µM (OVCAR-5) [%] | growth at 10 µM (HOP-92) [%] | growth at 10 µM (IGROV-1) [%] | growth at 10 µM (OVCAR-3) [%] | growth at 10 µM (LOX IMVI) [%] | growth at 10 µM (SN12C) [%] | growth at 10 µM (SK-MEL-5) [%] | also measured |
| --- | --- | --- | --- | --- | --- | --- | --- | --- | --- | --- | --- | --- | --- | --- | --- | --- | --- | --- | --- | --- | --- |
| COC(=O)[C@@H](NC(=O)N[C@@H](Cc1ccccc1)C(=O)N[C@H]1CCCCNC(=O)/C=C/[C@H](Cc2c[nH]c3ccccc23)NC1=O)C(C)C | 78.2 | 84 | 95.1 | 95.4 | 22.3 | 99.1 | 29.7 | 82.1 | 78.1 | 34.4 | 62.7 | 79.1 | 58.2 | 113 | 91.3 | 61.4 | 15.7 | 64.7 | 80.1 | 63.9 | growth at 10 µM (HCT-116): 76.4%; growth at 10 µM (SNB-19): 51.2%; growth at 10 µM (UACC-62): 79.3%; growth at 10 µM (OVCAR-4): 102%; GI50 (SR [2]): 453 nM; growth at 10 µM (SR [3]): 21.9%; growth at 10 µM (SF-268): 78.8%; growth at 10 µM (HL-60(TB)): 55.3%; growth at 10 µM (786-0): 99.7% |
| COC(=O)[C@@H](NC(=O)N[C@@H](Cc1ccccc1)C(=O)N[C@H]1CCCCNC(=O)/C=C/[C@H](C(C)C)NC1=O)C(C)C | 104 | 94.7 | 53.1 | 101 | 12.7 | 59.6 | 31.1 | 47.2 | 44.1 | -3.59 | 52.1 | 60.8 | 40.9 | 104 | 18.9 | 45.1 | 1.28 | 15.2 | 75.6 | 34 | growth at 10 µM (HCT-116): 26.5%; growth at 10 µM (SNB-19): 48.8%; growth at 10 µM (UACC-62): 29%; growth at 10 µM (OVCAR-4): 56.6%; growth at 10 µM (SR [3]): 8.54%; growth at 10 µM (SF-268): 30%; growth at 10 µM (HL-60(TB)): 62.5%; growth at 10 µM (786-0): 97.5% |
| COC(=O)[C@@H](NC(=O)N[C@H](C(=O)N[C@H]1CCCCNC(=O)/C=C/[C@H](C(C)C)NC1=O)C(C)C)C(C)C | 43.2 | 82.2 | 42 | 47.5 | 1.6 | 28.9 | 11.7 | 40.5 | 34.2 | -31.7 | 30.2 | 24.4 | 4.52 | 58.4 | -8.79 | 33.4 | -39.6 | -24.1 | 15.8 | -4.25 | growth at 10 µM (HCT-116): 21.2%; growth at 10 µM (SNB-19): 34%; growth at 10 µM (UACC-62): 13.3%; growth at 10 µM (OVCAR-4): 6.22%; GI50 (SR [2]): 5130 nM; growth at 10 µM (SR [3]): 7.05%; growth at 10 µM (SF-268): -20.1%; growth at 10 µM (HL-60(TB)): 27.2%; growth at 10 µM (786-0): 83.3% |
| COC(=O)[C@@H](NC(=O)N[C@H](C(=O)N[C@H]1CCCCNC(=O)/C=C/[C@H](Cc2c[nH]c3ccccc23)NC1=O)C(C)C)C(C)C | 37.9 | 94.3 | 52 | 15.4 | 17.4 | 45.5 | 3.42 | 52 | 38.2 | -9.26 | 41.9 | 39 | 9.21 | 61.1 | 18 | 24.7 | -42.9 | 25.1 | 2.96 | 60.6 | growth at 10 µM (HCT-116): 37.4%; growth at 10 µM (SNB-19): 41.7%; growth at 10 µM (UACC-62): 60.7%; growth at 10 µM (OVCAR-4): 2.98%; growth at 10 µM (SR [3]): 9.87%; growth at 10 µM (SF-268): 9.42%; growth at 10 µM (HL-60(TB)): 17.6%; growth at 10 µM (786-0): 83.9% |
| COC(=O)[C@@H](NC(=O)N[C@@H](Cc1ccccc1)C(=O)N[C@H]1CCCCNC(=O)/C=C/[C@H](Cc2ccccc2)NC1=O)C(C)C | 40.7 | 89.6 | 46.1 | 61.1 | 0.98 | 35.6 | 14.5 | 34.7 | 44.8 | 8.25 | 33.3 | 23.2 | 24.9 | 87 | 15.7 | 30.6 | -36.7 | -4.92 | 29.5 | 18.6 | Kin [4]: 0.000623 s⁻¹; growth at 10 µM (HCT-116): 11.6%; growth at 10 µM (SNB-19): 39.8%; growth at 10 µM (UACC-62): 9.78%; growth at 10 µM (OVCAR-4): 53.3%; GI50 (SR [2]): 2780 nM; growth at 10 µM (SR [3]): 1.45%; growth at 10 µM (SF-268): 10.1%; growth at 10 µM (HL-60(TB)): 20.9%; growth at 10 µM (786-0): 71.8% |
